Drawing on ChEMBL document CHEMBL1156841, “Carbonic anhydrase activators: activation of the beta-carbonic anhydrases from the pathogenic fungi Candida albicans and Cryptococcus neoformans with amines and amino acids” (Bioorg Med Chem, 2010), this text covers KA, Km and kcat for 20 molecules.

The target in data set [1] is T1, Carbonic anhydrase (Candida albicans (strain SC5314 / ATCC MYA-2876) (Yeast)) (UniProt Q5AJ71).
T1 sequence (whole entry): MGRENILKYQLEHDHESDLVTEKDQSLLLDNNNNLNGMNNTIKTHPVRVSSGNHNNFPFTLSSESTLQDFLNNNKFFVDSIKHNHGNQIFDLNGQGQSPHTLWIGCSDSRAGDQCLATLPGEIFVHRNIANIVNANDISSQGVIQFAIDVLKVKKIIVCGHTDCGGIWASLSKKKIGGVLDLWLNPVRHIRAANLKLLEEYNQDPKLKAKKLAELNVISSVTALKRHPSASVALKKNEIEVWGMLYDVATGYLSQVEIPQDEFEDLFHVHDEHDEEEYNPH
Put plainly: Activation of Candida albicans beta-carbonic anhydrase Nce103 by stopped flow CO2 hydration assay. The gist of the method:
(§1)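 Recombinant enzyme (prepared as in earlier work) preincubated with activator 15 min at room temperature. Stopped-flow CO2 hydration at 25 °C followed for 10 s, read with phenol red (0.2 mM) at 557 nm. Buffer was 20 mM Tris pH 8.3 with 20 mM NaClO4. CO2 ranged 1.7–17 mM. Initial velocity came from at least six traces of the first 5–10% of reaction, with the uncatalyzed rate subtracted. KA was fitted from activation versus activator concentration, using dilutions from a 10 mM aqueous stock. Mean of at least three determinations.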

Data set [2] concerns the target T2, Carbonic anhydrase 2 (Cryptococcus neoformans) (UniProt Q3I4V7).
T2 sequence (whole entry): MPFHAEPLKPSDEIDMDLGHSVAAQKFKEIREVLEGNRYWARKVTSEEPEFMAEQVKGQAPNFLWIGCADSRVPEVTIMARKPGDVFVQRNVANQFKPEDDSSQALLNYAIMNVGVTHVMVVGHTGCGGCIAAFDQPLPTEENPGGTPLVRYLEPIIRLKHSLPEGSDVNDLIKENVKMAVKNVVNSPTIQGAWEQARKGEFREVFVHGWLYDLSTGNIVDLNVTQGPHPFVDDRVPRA
Description: Activation of Cryptococcus neoformans beta-carbonic anhydrase Can2 by stopped flow CO2 hydration assay. The gist of the method: as §1

Substrate in data set [3]: NCCc1c[nH]cn1
To be noted: Cryptococcus neoformans.

Substrate in data set [4]: NCCc1c[nH]cn1
The settings on record: Cryptococcus neoformans; 10 uM.

Substrate in data set [5]: NCCc1c[nH]cn1
To be noted: Candida albicans; 10 uM.

Substrate in data set [6]: NCCc1c[nH]cn1
The settings on record: Candida albicans.

As to `N[C@@H](Cc1c[nH]cn1)C(=O)O`, the KA in data set [1] was 24.1 µM; in data set [2], 45 µM.
For `Nc1ccc(C[C@H](N)C(=O)O)cc1`, in that order: 23.7 µM and 30.4 µM.
In the same order, the values of `N[C@H](Cc1c[nH]c2ccccc12)C(=O)O` are 43 µM and 42.1 µM.
Regarding `N[C@@H](Cc1ccccc1)C(=O)O`, the KA in data set [1] came to 15.5 µM; in data set [2] it was 44.1 µM.
Take `N[C@@H](Cc1c[nH]c2ccccc12)C(=O)O`: the values for the KA in data set [1] and in data set [2] were 19.2 µM and 28.7 µM, respectively.
Regarding `N[C@H](Cc1ccccc1)C(=O)O`, the results for the KA in data set [1] and in data set [2] were 8.4 µM and 45.2 µM, respectively.
In the same order, the values of `N[C@@H](Cc1ccc(O)cc1)C(=O)O` are 46.1 µM and 29.5 µM.
On to `NCc1ccccn1`, for which the KA in data set [1] turned out to be 29.1 µM; in data set [2], 47 µM.
`N[C@H](Cc1ccc(O)c(O)c1)C(=O)O`: the KA amounted to 2.5 µM in data set [1] and 35.1 µM in data set [2].
In the same order, the values of `NCCc1c[nH]cn1` are 18.4 µM and 33.2 µM.
In the same order, the values of `NCCc1ccccn1` are 30.2 µM and 46.3 µM.
For `NCCN1CCOCC1`, in that order: 25.4 µM and 40.1 µM.
As for `NCCc1ccc(O)c(O)c1`, the KA in data set [1] is 18.5 µM; in data set [2], 34.6 µM.
Consider `N[C@@H](Cc1ccc(O)c(O)c1)C(=O)O`, for which the KA in data set [1] was determined as 0.96 µM; in data set [2] it was 43.3 µM.
Regarding `N[C@H](Cc1c[nH]cn1)C(=O)O`, the KA in data set [1] worked out at 19.5 µM; in data set [2], 47.2 µM.
For `NCCN1CCNCC1`, in that order: 17.3 µM and 44.9 µM.
For the molecule `CNC[C@@H](O)c1ccc(O)c(O)c1`, the KA came out at 13.2 µM in data set [1] and 32.8 µM in data set [2].
`NCCc1c[nH]c2ccc(O)cc12`: the KA in data set [1] was 28.6 µM; in data set [2] it was 46.7 µM.

B1: Carbonic anhydrase 2 (Cryptococcus neoformans), Q3I4V7 (protein)
chain: MPFHAEPLKPSDEIDMDLGHSVAAQKFKEIREVLEGNRYWARKVTSEEPEFMAEQVKGQAPNFLWIGCADSRVPEVTIMARKPGDVFVQRNVANQFKPEDDSSQALLNYAIMNVGVTHVMVVGHTGCGGCIAAFDQPLPTEENPGGTPLVRYLEPIIRLKHSLPEGSDVNDLIKENVKMAVKNVVNSPTIQGAWEQARKGEFREVFVHGWLYDLSTGNIVDLNVTQGPHPFVDDRVPRA
Take B1: in data set [3], the Michaelis constant (Km) is 9 mM and the kcat was found to be 3.9 ×10⁵ /s. Moreover, the kcat in data set [4] came to 6.8 ×10⁵ /s.

B2: Carbonic anhydrase (Candida albicans (strain SC5314 / ATCC MYA-2876) (Yeast)), Q5AJ71 (protein)
chain: MGRENILKYQLEHDHESDLVTEKDQSLLLDNNNNLNGMNNTIKTHPVRVSSGNHNNFPFTLSSESTLQDFLNNNKFFVDSIKHNHGNQIFDLNGQGQSPHTLWIGCSDSRAGDQCLATLPGEIFVHRNIANIVNANDISSQGVIQFAIDVLKVKKIIVCGHTDCGGIWASLSKKKIGGVLDLWLNPVRHIRAANLKLLEEYNQDPKLKAKKLAELNVISSVTALKRHPSASVALKKNEIEVWGMLYDVATGYLSQVEIPQDEFEDLFHVHDEHDEEEYNPH
Take B2: in data set [5], the kcat is 20.1 ×10⁵ /s. In addition, in data set [6], the Michaelis constant (Km) worked out at 8.2 mM and the kcat came to 8 ×10⁵ /s.
